Bioassay records from PubChem BioAssay.
hDAT+cocaine: human DAT dopamine uptake with cocaine, either direction; Q01959; LLC-PK1 hDAT cells, [14C]-dopamine uptake with cocaine IC80; actives deviate in either direction; B-score at 10 µM; actives 1.3% (n = 110,000); AID 449768;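 active = Z score or B-score, a plate-position-corrected score, falls beyond the plate's 99.7% confidence bounds, in either direction; inactive = both scores lie inside the 99.7% bounds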
M1 antag: antagonists of rat M1 muscarinic receptor. P08482. CHO-M1 cells, Fluo-4 calcium, ACh EC80 antagonist mode; active compounds read low. B-score at 10 µM. actives 3.4% (n = 64,000). AID 628;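 active = calcium fluorescence response, raw or row-and-column corrected B-score, differing from the plate sample mean either way at a set confidence level, mostly lower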
D1 mod: allosteric modulators of human D1 dopamine receptor; P21728; HEK293 D1, CRE-luciferase, dopamine EC30 potentiation; actives deviate in either direction; B-score at 10 µM; actives 5.9% (n = 58,000);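 active = luminescence count or its row- and column-corrected plate score outside the 99.7% band of the plate's sample wells, on either side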
Target sequence (P21728 whole entry, looked up): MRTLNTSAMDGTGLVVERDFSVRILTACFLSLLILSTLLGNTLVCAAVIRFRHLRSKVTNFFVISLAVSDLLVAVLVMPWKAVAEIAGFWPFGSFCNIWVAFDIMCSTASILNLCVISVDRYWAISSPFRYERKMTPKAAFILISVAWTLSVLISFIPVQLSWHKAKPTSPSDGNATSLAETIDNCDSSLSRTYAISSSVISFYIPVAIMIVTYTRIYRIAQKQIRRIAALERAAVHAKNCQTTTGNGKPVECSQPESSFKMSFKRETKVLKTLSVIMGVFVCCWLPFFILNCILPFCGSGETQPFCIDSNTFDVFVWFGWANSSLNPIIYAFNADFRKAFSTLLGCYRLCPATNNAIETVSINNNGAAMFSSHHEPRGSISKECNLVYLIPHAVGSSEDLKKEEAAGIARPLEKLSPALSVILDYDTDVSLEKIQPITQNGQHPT
HEK293 NFkB inh: lowers PMA/ionomycin-induced NF-kB signal in HEK293 cells | HEK-293 NF-kB luciferase reporter, luminescence | actives 0.21% (n = 62,000) | inhibition, % at 3 µM;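 active = inhibition above the mean of all tested compounds plus 3 SD, cut at about 40% in these data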
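Material: HEK-293 cells with stable firefly luciferase reporter driven by four HIV NF-kB elements / Also added: PMA plus ionomycin mix as NF-kB-activating stimulus / Compound dosing: 3 µM once, 0.30% DMSO / Times: 1 h pretreatment, 16 h stimulation, 37 °C / Signal: luminescence / Evaluation: per-plate % inhibition versus controls / Benchmarks: DMSO and 10 µM reference inhibitor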
M1 agonist: M1 muscarinic receptor agonism | CHO-M1 cells, Fluo-4 calcium fluorescence, agonist mode; active compounds read high | B-score at 10 µM | actives 3% (n = 64,000);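 active = fluorescence rise, raw or as B-score row- and column-corrected plate score, outside the 99.7% band of its plate's samples, either direction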
Jurkat tox 60K: cytotoxic compounds reducing Jurkat cell viability. inhibition, % at 4 µM. AID 463. actives 1.2% (n = 56,000). Jurkat E6.1 viability, ATP luminescence, 48 h;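 active = inhibition above the mean inhibition of all tested compounds plus 3 SD, cut at about 28% in these data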
D1 PAM confirm: D1 receptor (human) allosteric modulation, confirmed; shares compounds with D1 mod; HEK293 D1 CRE-luciferase, dopamine EC30 potentiation; active compounds read high; luminescence at 10 µM; actives 88% (n = 2,200); AID 642;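 active = luminescence in either of two replicates above the same-plate mean plus 3 SD of the low-dose dopamine control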
D1 ag no DA: secondary test of D1 modulators: activity without dopamine; shares compounds with D1 mod; HEK293 D1 CRE-luciferase, luminescence, no dopamine; active compounds read high; luminescence at 10 µM; actives 0.8% (n = 1,900); in the data active = luminescence above about 3900
Isoprot counter: isoproterenol response counter-screen activity for D1 modulators; HEK293 D1 CRE-luciferase, isoproterenol EC30 counter-screen; calls only at 10 µM; AID 647; actives 63% (n = 2,200); shares compounds with D1 mod;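 active = luminescence in either replicate above plate mean of wells with a partly effective reference agonist dose plus 3 SD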;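 note: isoproterenol raises cAMP through native beta-adrenoceptor Gs so signal bypasses D1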
Large screens that a line does not name were inactive (follow-up assays come after a bar, where shown). Rows were chosen to be rich in hits. Some 7.6% of all compounds tested hit in one or more screens of this group.

CCC(C(=O)NC(C)(C)C)N(C(=O)Cn1nnc(-c2cccs2)n1)c1cnc2ccccc2c1 (stereo not drawn)	none (no result: M1 antag, D1 mod, HEK293 NFkB inh, M1 agonist, Jurkat tox 60K)
Cc1ccc(C(=O)C(OC(=O)CN2C(=O)c3ccccc3C2=O)c2ccccc2)cc1C (stereo not drawn)	none (no result: M1 antag, D1 mod, HEK293 NFkB inh, M1 agonist, Jurkat tox 60K)
OCCSc1ncnc2c1oc1ccccc12	none
O=C(CCS(=O)(=O)c1ccc(Br)cc1)NCc1cccs1	none (no result: hDAT+cocaine)
CCOC(=O)C1CCCCN1Cc1cc(Cl)ccc1O (stereo not drawn)	D1 mod 4 (no result: HEK293 NFkB inh, Jurkat tox 60K) | D1 PAM confirm 8896 | Isoprot counter active
COc1cccc(-c2nc(N3CC(C)CC(C)C3)c3ccccc3n2)c1O (stereo not drawn)	none (no result: D1 mod, HEK293 NFkB inh, Jurkat tox 60K)
CC(=Nc1ccc(C)cc1)c1sc2ccccc2c1O	none (no result: M1 antag, D1 mod, HEK293 NFkB inh, M1 agonist, Jurkat tox 60K)
Cc1c(C(=O)NC2CCCc3ccccc32)oc2ccc(S(=O)(=O)N3CCCC3)cc12 (stereo not drawn)	none (no result: M1 antag, D1 mod, HEK293 NFkB inh, M1 agonist, Jurkat tox 60K)
Cn1cc(S(=O)(=O)CC(=O)Nc2ccc3c(c2)OCCO3)c2ccccc21	none (no result: Jurkat tox 60K)
COCCn1c(CN2CCN(c3ccc(OC)cc3)CC2)nc2c1c(=O)n(C)c(=O)n2C	none
O=c1cc[nH]c2cc(C(F)(F)F)ccc12	none
CCOC(=O)N1CCN(S(=O)(=O)c2ccc3[nH]c(=O)sc3c2)CC1	none
Clc1ccc2oc(-c3cccnc3NCc3ccccc3)nc2c1	none (no result: M1 antag, D1 mod, HEK293 NFkB inh, M1 agonist, Jurkat tox 60K)
COC(=O)c1ccccc1NC(=O)c1ccc2c(c1)OCCO2	D1 mod 3.9 | D1 PAM confirm 11420 | D1 ag no DA inactive | Isoprot counter inactive
Cc1cc(C)n(-c2nnc3n2N=C(c2c[nH]c4ccccc24)CS3)n1	D1 mod 9.8, Jurkat tox 60K 57 | D1 PAM confirm 10564 | D1 ag no DA inactive | Isoprot counter active
CSc1ccc(C2C(C#N)=C(N)N(c3ccccc3)C3=C2C(=O)CCC3)cc1 (stereo not drawn)	D1 mod 2.58 (no result: Jurkat tox 60K) | D1 PAM confirm 10676 | D1 ag no DA inactive | Isoprot counter inactive
COc1cccc(-c2nn(-c3ccccc3)cc2CO)c1	D1 mod 3.63 | D1 PAM confirm 10836 | D1 ag no DA inactive | Isoprot counter active
COc1ccc(C2NC(=O)CS2)cc1OC (stereo not drawn)	D1 mod 5.76 | D1 PAM confirm 13168 | Isoprot counter active
COc1ccc(-c2nc(CSCC(=O)N3CCc4ccccc43)c(C)o2)cc1OC	D1 mod 3.8 | D1 PAM confirm 11284 | D1 ag no DA inactive | Isoprot counter active
c1ccc(-c2csc3ncn4nnnc4c23)cc1	D1 mod 11 | D1 PAM confirm 12968 | D1 ag no DA inactive | Isoprot counter active
COC(=O)c1ccc(CS(=O)(=O)c2ccccc2C)o1	D1 mod 4.6 | D1 PAM confirm inactive | D1 ag no DA inactive | Isoprot counter inactive
COc1ccc(-c2cc(C(=O)N(C)Cc3ccccc3)no2)cc1OC	D1 mod 17 | D1 PAM confirm 18128 | Isoprot counter active
CCCCNC(=O)C(C#N)c1nc2ccccc2nc1N1CCN(Cc2ccc3c(c2)OCO3)CC1 (stereo not drawn)	none (no result: hDAT+cocaine, D1 mod, HEK293 NFkB inh, Jurkat tox 60K)
Cc1c2c(nc3c(C(=O)NC4CCCC4)cnn13)CCCC2	D1 mod 5 (no result: Jurkat tox 60K) | D1 PAM confirm 11564 | D1 ag no DA inactive | Isoprot counter active
CCOC(=O)c1ccccc1Nc1cc(C)nc2nc(C)nn12	D1 mod 1.83 | D1 PAM confirm 10192 | D1 ag no DA inactive | Isoprot counter active
N#Cc1nc(-c2ccccc2F)oc1NCc1cccc2c1OCO2	D1 mod 21 | D1 PAM confirm 21008 | D1 ag no DA inactive | Isoprot counter active
COc1ccc(C(=O)N2CCN(S(=O)(=O)c3ccc(Cl)cc3)CC2)cc1OC	none (no result: M1 antag, D1 mod, HEK293 NFkB inh, M1 agonist, Jurkat tox 60K)
COc1ccc(C(=O)N2CCN(S(=O)(=O)c3ccc(C)cc3C)CC2)cc1OC	D1 mod 4.65 | D1 PAM confirm 10368 | D1 ag no DA inactive | Isoprot counter active
COC(=O)[C@@H]1C[C@@]2(O)[C@H](O)[C@H](O)[C@H](O)C[C@H]2N1Cc1ccc(C(F)(F)F)cc1	none (no result: M1 antag, D1 mod, HEK293 NFkB inh, M1 agonist, Jurkat tox 60K)
N#CCc1c(C#N)c(N)nc(N2CCN(S(=O)(=O)c3ccccc3)CC2)c1C#N	D1 mod 5.49 | D1 PAM confirm 11684 | D1 ag no DA inactive | Isoprot counter active
CCOc1ccccc1NC(=O)C1C2C=CC(O2)C1C(=O)O (stereo not drawn)	D1 mod 4.75 | D1 PAM confirm inactive | D1 ag no DA inactive | Isoprot counter inactive
CCOc1nc(C)ccc1-c1noc(-c2ccccn2)n1	D1 mod 8.02 | D1 PAM confirm 16720 | D1 ag no DA inactive | Isoprot counter active
CCOC(=O)CNC(=O)CSc1nc2cccnc2n1C1CCCCC1	D1 mod 7.64 | D1 PAM confirm 13776 | Isoprot counter active
CCOC(=O)c1[nH]c(C)c(C(=O)OCc2c(C)noc2C)c1C	D1 mod 5.07 | D1 PAM confirm 7568 | D1 ag no DA inactive | Isoprot counter active
CCCN1Cc2cccc(C(=O)Nc3ccc(CC)cc3)c2C1=O	none (no result: M1 antag, D1 mod, HEK293 NFkB inh, M1 agonist, Jurkat tox 60K)
COc1ccc(N(CC(=O)NC2CCCC2)C(=O)c2csnn2)cc1	none (no result: M1 antag, D1 mod, HEK293 NFkB inh, M1 agonist, Jurkat tox 60K)
CCc1nc(N(CC)CC)c2oc3ccccc3c2n1	D1 mod 3.2 (no result: Jurkat tox 60K) | D1 PAM confirm inactive | Isoprot counter inactive
O=C(N1CCCCC1)C1(c2ccccc2)CCOCC1	none
Cn1c(NC(=O)c2cccc(C(F)(F)F)c2)cc(=O)n(C)c1=O	D1 mod 7 | D1 PAM confirm 17760 | D1 ag no DA inactive | Isoprot counter active
N#Cc1nc(-c2ccccc2F)oc1NC1CCCCC1	D1 mod 9.7 | D1 PAM confirm 18604 | D1 ag no DA inactive | Isoprot counter active
COc1ccc(N2CCN(c3nc(NCCc4ccc(OC)c(OC)c4)nc(OC)n3)CC2)cc1	D1 mod 2.84 | D1 PAM confirm 11472 | D1 ag no DA inactive | Isoprot counter active
CCn1c(C2CC(=O)N(c3ccc(C)c(C)c3)C2)nc2ccccc21 (stereo not drawn)	none
COc1ccc(N2CCN(S(=O)(=O)c3cccc4cccnc34)CC2)cc1	D1 mod 8.7 | D1 PAM confirm 19744 | D1 ag no DA inactive | Isoprot counter active
Cn1c(=O)oc2cc(S(=O)(=O)N3CCCC(C(=O)NCCN4CCOCC4)C3)ccc21 (stereo not drawn)	none
